As usually defined, the IC50 is the concentration at which inhibition is half-maximal. As usually defined, the Kd is the free concentration of one partner at which half of the binding sites on the other are occupied at equilibrium, for simple one-to-one binding. Low readings indicate higher affinity, high ones lower affinity.

Series [1] addresses T1, FLAG tagged ATAD2 (342 - 1390) (Homo sapiens, UniProt Q6PL18).
T1 sequence (Q6PL18 342-1390): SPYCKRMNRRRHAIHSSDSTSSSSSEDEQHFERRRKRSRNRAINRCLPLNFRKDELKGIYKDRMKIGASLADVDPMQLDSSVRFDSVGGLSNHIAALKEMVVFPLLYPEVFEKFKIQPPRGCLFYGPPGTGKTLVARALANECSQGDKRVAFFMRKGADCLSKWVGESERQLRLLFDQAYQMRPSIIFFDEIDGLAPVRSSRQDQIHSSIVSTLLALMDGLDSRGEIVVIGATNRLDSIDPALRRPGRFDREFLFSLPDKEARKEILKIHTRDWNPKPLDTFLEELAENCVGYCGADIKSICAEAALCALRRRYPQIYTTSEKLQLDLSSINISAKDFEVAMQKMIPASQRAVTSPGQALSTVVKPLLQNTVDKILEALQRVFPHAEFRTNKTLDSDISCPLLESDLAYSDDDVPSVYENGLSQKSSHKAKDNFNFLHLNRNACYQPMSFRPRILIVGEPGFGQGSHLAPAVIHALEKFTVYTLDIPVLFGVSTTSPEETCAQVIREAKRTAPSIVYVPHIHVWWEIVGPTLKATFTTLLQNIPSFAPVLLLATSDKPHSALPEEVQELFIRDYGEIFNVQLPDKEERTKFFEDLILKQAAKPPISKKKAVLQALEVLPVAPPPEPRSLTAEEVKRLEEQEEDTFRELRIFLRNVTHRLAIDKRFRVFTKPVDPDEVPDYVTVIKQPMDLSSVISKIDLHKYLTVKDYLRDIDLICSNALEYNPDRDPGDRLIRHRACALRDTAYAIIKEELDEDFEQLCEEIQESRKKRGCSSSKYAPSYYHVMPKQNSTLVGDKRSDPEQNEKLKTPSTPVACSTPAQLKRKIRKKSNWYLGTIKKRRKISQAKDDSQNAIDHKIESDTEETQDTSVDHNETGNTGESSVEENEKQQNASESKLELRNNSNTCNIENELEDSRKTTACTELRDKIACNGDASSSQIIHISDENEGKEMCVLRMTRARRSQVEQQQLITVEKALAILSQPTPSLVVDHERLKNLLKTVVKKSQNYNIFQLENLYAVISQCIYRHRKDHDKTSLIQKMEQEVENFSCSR
As to the kind of experiment: AlphaScreen, ATAD2 construct including the ATPase domain. It counts as binding. Conditions: larger ATAD2 construct including the ATPase domain. A digest of the protocol: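 Binding competition between ATAD2 and an acetylated histone H4 peptide, read by AlphaScreen over increasing test compound concentrations. Signals were normalized, plotted against dose and fitted to a four-parameter logistic equation to give potency.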
(Bead proximity is the source of the signal in Alpha formats.)

Series [2] relates to panel of 354 kinases. As to the kind of experiment: Kinase panel overall. It counts as biochemical, human.
The test system of series [3] is ATAD2 target genes in MCF7 cells. As to the kind of experiment: Gene expression study with quantitative PCR. As to conditions: MCF7, 24 h, up to 6.67 µM. Type of series: cell-based.
Series [4] has as its target T2, His-ATAD2 BD (Homo sapiens, UniProt Q6PL18).
T2 sequence (Q6PL18 981-1108): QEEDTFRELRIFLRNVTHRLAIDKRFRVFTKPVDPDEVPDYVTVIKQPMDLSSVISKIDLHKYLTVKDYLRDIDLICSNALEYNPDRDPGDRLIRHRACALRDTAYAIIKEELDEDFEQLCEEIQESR
The experiment in a line: AlphaScreen binding competition assay, tetra-acetylated H4 peptide. A digest of the protocol:
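Competition for binding of acetylated histone H4 N-terminal peptides to the ATAD2 bromodomain, titrated with increasing test compound. TR-FRET read-out for mono- and tetra-acetylated peptides; AlphaScreen read-out for the tetra-acetylated peptide. Normalized signals plotted against compound dose and fitted to a four-parameter logistic equation to obtain IC50.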

For series [5], the system named is other members of the BD family. As to the kind of experiment: TSA bromodomain selectivity panel. It counts as binding. As to conditions: 10 μM. Summed up:
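Thermal shift assay across the bromodomain family. Melting curves of each bromodomain were acquired with 10 μM test compound or with vehicle. Compound effects were taken from the melting-curve comparison and mapped onto the bromodomain phylogenetic tree.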

Series [6] can be described thus: Permeability. It counts as in vitro ADME. Conditions: Caco-2 assay. (Caco-2 monolayers are a common model of the intestinal barrier.)
In series [7] the target is T3, untagged ATAD2 BD (Homo sapiens, UniProt Q6PL18).
T3 sequence (Q6PL18 981-1108): T2 sequence (Q6PL18 981-1108)
The experiment in a line: Size exclusion chromatography. Conditions: molar ratio 1:1. It counts as binding. (In general: SEC sorts molecules by how far they enter the pores of the column.)

For series [8], the target named is T4, ATAD2 (Homo sapiens, UniProt Q6PL18).
T4 sequence (Q6PL18 981-1108 limits assumed): T2 sequence (Q6PL18 981-1108)
The experiment in a line: BROMOscan. Type of series: binding.

Series [9] concerns the target T5, GST-ATAD2 BD (Homo sapiens, UniProt Q6PL18).
T5 sequence (Q6PL18 981-1108): T2 sequence (Q6PL18 981-1108)
The experiment in a line: Microscale thermophoresis. Type of series: binding. As to conditions: MST. Summed up: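 Fluorescence-labeled GST-ATAD2 incubated with vehicle or increasing test compound concentrations. Thermophoresis traces recorded in real time. Averaged steady-state MST signals plotted against dose and fitted to a 1:1 binding model to derive KD.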

Series [10] concerns HMEC nontransformed mammary epithelial cells. The experiment in a line: Growth inhibition of nontransformed cells. Type of series: cell-based. As to conditions: HMEC vs MCF7 and MDA-MB-231.
The target of series [11] is T6, GFP-tagged full-length wild type ATAD2 in MCF7 cells (Homo sapiens, UniProt Q6PL18).
T6 sequence (Q6PL18 1-1390): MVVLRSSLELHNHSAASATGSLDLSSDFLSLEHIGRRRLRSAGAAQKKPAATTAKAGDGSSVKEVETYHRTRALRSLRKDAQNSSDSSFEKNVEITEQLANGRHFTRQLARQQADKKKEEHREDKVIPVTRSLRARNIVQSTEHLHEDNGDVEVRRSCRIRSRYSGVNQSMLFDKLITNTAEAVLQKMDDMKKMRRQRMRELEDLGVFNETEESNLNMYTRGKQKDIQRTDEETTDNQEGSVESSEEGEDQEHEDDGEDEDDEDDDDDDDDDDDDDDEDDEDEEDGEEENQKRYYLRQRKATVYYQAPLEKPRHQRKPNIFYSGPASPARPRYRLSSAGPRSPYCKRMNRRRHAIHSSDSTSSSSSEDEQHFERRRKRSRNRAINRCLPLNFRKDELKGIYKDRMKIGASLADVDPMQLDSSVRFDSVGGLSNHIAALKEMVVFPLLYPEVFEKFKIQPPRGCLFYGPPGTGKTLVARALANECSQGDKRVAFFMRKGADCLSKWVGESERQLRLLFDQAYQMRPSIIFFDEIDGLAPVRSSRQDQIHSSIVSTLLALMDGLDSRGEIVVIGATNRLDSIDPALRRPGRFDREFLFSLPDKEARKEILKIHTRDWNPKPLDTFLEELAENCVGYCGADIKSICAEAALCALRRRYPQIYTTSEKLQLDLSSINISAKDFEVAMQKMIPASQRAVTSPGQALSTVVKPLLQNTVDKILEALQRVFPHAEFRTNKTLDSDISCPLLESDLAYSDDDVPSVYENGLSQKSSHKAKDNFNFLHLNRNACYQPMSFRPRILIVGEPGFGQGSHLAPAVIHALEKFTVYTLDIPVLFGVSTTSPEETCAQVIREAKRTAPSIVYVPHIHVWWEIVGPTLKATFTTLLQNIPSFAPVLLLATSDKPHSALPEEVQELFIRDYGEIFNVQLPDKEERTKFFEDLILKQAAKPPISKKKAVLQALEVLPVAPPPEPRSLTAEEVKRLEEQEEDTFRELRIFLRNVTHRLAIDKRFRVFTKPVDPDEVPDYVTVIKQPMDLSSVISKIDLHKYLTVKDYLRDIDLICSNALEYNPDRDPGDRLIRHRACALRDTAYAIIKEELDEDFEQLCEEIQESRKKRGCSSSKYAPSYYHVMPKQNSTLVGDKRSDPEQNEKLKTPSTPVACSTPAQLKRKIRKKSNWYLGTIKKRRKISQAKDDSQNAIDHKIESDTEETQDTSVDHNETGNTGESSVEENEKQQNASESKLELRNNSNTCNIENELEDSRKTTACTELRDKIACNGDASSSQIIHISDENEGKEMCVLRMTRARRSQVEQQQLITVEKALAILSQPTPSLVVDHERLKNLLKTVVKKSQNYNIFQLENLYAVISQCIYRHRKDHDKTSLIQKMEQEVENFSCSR
As to the kind of experiment: Fluorescence recovery after photobleaching. It counts as cell-based. A digest of the protocol:
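MCF7 cells transfected with GFP-tagged full-length wild-type ATAD2; BD-mutant and ATPase-mutant constructs run as comparators. Cells treated with 1 μM test compound for 1 h, then a defined area photobleached. Half fluorescence recovery time measured in the bleached area from at least 15 cells per group, reported as mean with standard error of the mean.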

For series [12], the target named is T7, tag-free ATAD2 (Homo sapiens, UniProt Q6PL18).
T7 sequence (Q6PL18 981-1108): T2 sequence (Q6PL18 981-1108)
The experiment in a line: Native mass spectrometry. It counts as binding. Conditions: 10 μM ATAD2 BD, 5 μM compound.

Structures are written as SMILES.

Turning to `COc1cc(Cl)c(C(=O)N[C@@H](CN[C@H]2CC[C@@H](N)CC2)Cc2ccc(C#N)cc2)cc1-c1ccc(CN[C@H](C)c2ccc(C)cc2)o1` [BAY-850], in series [1], the “inhibition of tetra-acetylated H4 peptide binding” value is reported as “inhibited tetra-acetylated H4 peptide binding”. For the same molecule, the “inhibitory activity in kinase panel” value in [2] is “no inhibitory activity”. Also, the “expression of ATAD2 target genes” value in series [3] is recorded as “did not affect the expression”. Moreover, the IC50 in [4] worked out at 157 nM. Besides, the “effect on thermal stability of other BD family members” value in series [5] is listed as “not observed for other members of the BD family”. Besides, the “permeability” value in [6] is reported as “moderate permeability”. In addition, the “ATAD2 dimerisation in SEC elution profile” value in series [7] is given as “compound-induced shift from the ATAD2-monomer to ATAD2-dimer form”. The Kd was determined as 115 nM in [8] and 85 nM in series [9]. Also, the “growth inhibition of nontransformed vs cancer cells” value in series [10] is “similarly active on the nontransformed and cancer cells”. Moreover, the “concentration of maximal on-target cellular activity” value in series [11] (FRAP, MCF7) turned out to be 1 µM. Moreover, the “Recovery t1/2” value in series [11] (MCF7 cells, 1 μM for 1 h, mean ± SEM) was 6.3 ± 1.2 s. In series [12], the “binding to ATAD2 by native MS” value is reported as “one BAY-850 molecule binds to an ATAD2 dimer”.

The values above are taken from publication PMC6218015 (ACS Chemical Biology, 2017).
